PAX8 reporter: lowers PAX8-driven luciferase in RMG-I cells; RMG-I TPO-luciferase reporter, SteadyGlo, 24 h; inhibition, % at 12.6 µM; 360,000 tested, 1.2% active; AID 652154;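 active = mean replicate inhibition at least 60% with every replicate also reaching 60%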;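 note: luciferase light reporting Pax8 driven TPO promoter activity; plate controls were median of neutral control wells for no effect and mitoxantrone controls for full effect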
Arrestin-AP2 inh: blocks beta-arrestin peptide binding to AP2 adaptin; FITC-arrestin peptide / GST-AP2 beads, flow cytometry; AP2 beta2 appendage carries R879A mutation; inhibition, % at 10 µM; 340,000 tested, 0.31% active; AID 504490;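 active = inhibition above a set limit, near 3 SD of compounds lacking own fluorescence, cut at about 54% in these data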;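 note: plate controls were DMSO wells for no effect and 5 µM unlabelled arrestin peptide for full effect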
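Measured by: flow cytometry, FL1 (488/535 nm); Material: AP2 appendage R879A on GSH beads; Evaluation: percent response; Timing: pre-incubation 12 min, peptide binding 1 h, room temperature; Also added: 50 nM FITC-arrestin peptide; Medium: PBS with 0.05% Tween 20 and 0.1% BSA.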
Rtt109 Vps75: inhibitors of Candida albicans Rtt109/Vps75 histone acetyltransferase; inhibition, % at 34.9 µM; Q5AAJ8; purified Rtt109/Vps75, ThioGlo CoA-SH fluorescence, 4 h; 330,000 tested, 0.16% active;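 active = inhibition of at least 50% in every replicate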
Target sequence (Q5AAJ8 whole entry, looked up): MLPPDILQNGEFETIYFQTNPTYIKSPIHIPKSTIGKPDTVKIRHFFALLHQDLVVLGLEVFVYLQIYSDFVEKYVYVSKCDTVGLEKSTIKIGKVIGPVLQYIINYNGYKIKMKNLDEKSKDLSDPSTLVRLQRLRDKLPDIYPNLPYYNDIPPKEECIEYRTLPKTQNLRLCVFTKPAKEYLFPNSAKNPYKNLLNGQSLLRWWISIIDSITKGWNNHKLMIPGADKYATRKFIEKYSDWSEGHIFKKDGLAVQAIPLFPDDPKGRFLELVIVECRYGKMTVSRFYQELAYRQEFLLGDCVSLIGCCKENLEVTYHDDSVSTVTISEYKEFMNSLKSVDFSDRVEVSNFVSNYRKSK
Env fusion inh: inhibitors of HIV Env-mediated cell fusion; inhibition, % at 12.3 µM; AID 651610; 360,000 tested, 1.1% active; HeLa-JRFL Env/CEM21 cell fusion, luciferase;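 active = mean replicate inhibition score of at least 50 and every replicate individually at or above 50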;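 note: 0% = plate neutral controls and 100% = maraviroc near 300 nM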
Glyco luc inh: N-linked glycosylation inhibition | D54 ERlucT glycosylation luciferase reporter, 24 h; percent of 100 nM tunicamycin response | AID 588692 | reporter increase, % at 12.5 µM | 360,000 tested, 0.23% active;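 active = mean luciferase reporter signal, scaled so untreated is 0 and the glycosylation-blocking control 100, at or above a set limit in every replicate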;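 note: luciferase carries N-glycosylation sites so blocking glycosylation raises the light; 0% = median of neutral control wells and 100% = median of 100 nM tunicamycin wells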
PfHsp90 yeast 2: reduces growth (ATP signal) of yeast expressing P. falciparum Hsp90; inhibition, % at 9.4 µM; S. cerevisiae expressing PfHsp90, BacTiter-Glo ATP, 48 h; yeast lacking PDR1 and PDR3 efflux regulators; 310,000 tested, 0.32% active;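 active = every replicate shows inhibition above about 80%, whatever the replicate mean, limit read from the data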;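 note: 0% = DMSO neutral controls and 100% = 20 µM radicicol positive controls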
The depositor's hits bear a star; ? = inconclusive; nt = no result given; [ ] = dose if it differs, or a comment. The list is not random: actives were taken first. Their share in the collection is about 2.3%.

SMILES	PAX8 reporter	Arrestin-AP2 inh	Rtt109 Vps75	Env fusion inh	Glyco luc inh	PfHsp90 yeast 2
CN(C)CC(=O)N1[C@H](C#N)[C@@H](c2ccc(-c3cccc(C(=O)N(C)C)c3)cc2)[C@@H]1CO	-32	nt	nt	5[16.7 µM]	nt	nt
O=C(C[C@H]1C[C@@H]2c3cc(NC(=O)Nc4ccc(C(F)(F)F)cc4)ccc3O[C@@H]2[C@@H](CO)O1)NCCc1ccccc1	99*	nt	nt	21[16.7 µM]	nt	nt
CCSc1nc(-c2ccccc2)nc(C(Cl)Cl)n1	96*	-6	0	81*	-13	-3
CN1C(=O)c2cc(NC(=O)c3cccc(F)c3)ccc2OC[C@H]2O[C@@H](CC(=O)NC3CCC3)CC[C@H]21	3	nt	nt	-85[16.7 µM]	nt	nt
Cc1[nH]nc2nc(SCC(=O)NC3CCCCC3)n(-c3ccc(Br)cc3)c(=N)c12	109*	0	3	36	8	-11
CC(C)CC(COCc1cccc(C(F)(F)F)c1)N1CCN(C(=O)c2cccc(C(F)(F)F)c2)CCC1=O (stereo not drawn)	30	5	21	67*	-2	28
Cc1noc(C)c1NC(=O)Nc1ccc2c(c1)C(=O)N([C@H](C)CO)C[C@@H](C)[C@H](CN(C)C(=O)c1ccccc1)OCCCC[C@H](C)O2	11	nt	nt	6[16.7 µM]	nt	nt
CC(=Cc1ccccc1)C=C1SC(=S)N(CCCC(=O)Nc2ccc(C(=O)O)c(O)c2)C1=O	-24	nt	nt	11	0	nt
COc1ccc(C(=O)N/N=C/c2ccc(OC)c(CN3CCN(c4ccc(F)cc4)CC3)c2)cc1	144*	-9	2	nt	-2	-17
Cc1nn(-c2ccccc2)c(Cl)c1CN(C(=O)CCl)c1cccc2ccccc12	111*	1	6	4	-15	20
COc1ccc(S(=O)(=O)N(C)C[C@@H]2OCCCC[C@@H](C)Oc3ccc(NS(=O)(=O)c4ccc(C)cc4)cc3C(=O)N([C@@H](C)CO)C[C@H]2C)cc1	41	nt	nt	7[16.7 µM]	nt	nt
O=C1CN(S(=O)(=O)Cc2ccccc2)C[C@@H]2[C@@H](c3ccc(C#CC4CC4)cc3)[C@@H](CO)N12	79*	nt	nt	nt	nt	nt
CC(=O)NS(=O)(=O)c1ccc(NC(=O)COc2ccc(C(=O)c3ccccc3)cc2)cc1	75*	-3	-13	nt	3	6
COc1cccc(C#Cc2c(C=O)n(C)c3ccccc23)c1	85*	16	-4	28	-3	10
CC(=O)Nc1ccc2c(c1)C(=O)N(C)[C@H]1CC[C@H](CC(=O)NCc3ccc(Cl)cc3)O[C@H]1CO2	-4	nt	nt	nt	nt	nt
CO[C@@H]1CN(C)C(=O)c2ccc(NC(C)=O)cc2OC[C@@H](C)N(Cc2ccccc2F)C[C@H]1C	1	nt	nt	-24[16.7 µM]	nt	nt
COc1ccc(C(=O)/C=C/C(=O)N(Cc2ccc3c(c2)OCO3)C(C(=O)NC2CCCCC2)c2ccncc2)c(O)c1 (stereo not drawn)	21	11	19	6	3	4
CN(C)c1nc(N)c([N+](=O)[O-])c(NCc2ccccc2)n1	68*	0	7	nt	0	-28
CCNC(=O)C[C@H]1CC[C@@H]2[C@H](COC[C@H](O)CN2C(=O)Nc2ccc(Cl)c(Cl)c2)O1	-1	nt	nt	nt	nt	nt
Nc1nc(N)c2c(ccc3c2ccn3Cc2cccc([N+](=O)[O-])c2)n1	117*	nt	nt	7	-20	nt
O=C(c1cccnc1)N1CC[C@@H]2[C@H](CO)Nc3ccc(-c4cccc(F)c4)cc3[C@@H]21	4	nt	nt	nt	nt	nt
O=C(c1ccccc1)c1cc(Cl)ccc1N1C(=O)C=CC1=O	?	45	nt	-18	-3	107*
COCCNC(=O)C[C@@H]1C[C@H]2c3cc(N(C)C)ccc3O[C@H]2[C@@H](CO)O1	2	nt	nt	65*[16.7 µM]	nt	nt
C[C@@H]1CN([C@@H](C)CO)C(=O)c2c(c3ccccc3n2C)-c2ccccc2CO[C@H]1CN(C)S(=O)(=O)c1ccccc1F	84*	nt	nt	24[16.7 µM]	nt	nt
C[C@H](CO)N1C[C@H](C)[C@H](CN(C)C(=O)C2CCCCC2)OCCCC[C@H](C)Oc2ccc(NC(=O)NC3CCCCC3)cc2C1=O	-1	nt	nt	-66[16.7 µM]	nt	nt
COc1ccc(/C=C/C(=O)NC(=S)NNC(=O)c2c(-c3ccccc3)noc2C)cc1	-11	10	2	91*	1	-1
CC(C)NC(=O)N(C)C[C@@H]1OCCCC[C@H](C)Oc2ccc(N(C)C)cc2C(=O)N([C@H](C)CO)C[C@H]1C	-13	nt	nt	-3[16.7 µM]	nt	nt
COCC(=O)N1C[C@@H](C)[C@H](OC)CN(C)C(=O)c2cc(NC(=O)c3ccc(OC)cc3)ccc2OC[C@H]1C	-6	nt	nt	18[16.7 µM]	nt	nt

Source: PubChem BioAssay (several laboratories)
